This note sets out measurements from ChEMBL document CHEMBL4152217, “Quinonoid compounds via reactions of lawsone and 2-aminonaphthoquinone with α-bromonitroalkenes and nitroallylic acetates: Structural diversity by C-ring modification and cytotoxic evaluation against cancer cells” (Eur J Med Chem, 2018).

The pIC50 is −log10 of the IC50, conventionally taken in molar units.

One test deals with PC-3. The experiment in a line: Cytotoxicity against human PC3 cells assessed as reduction in cell viability after 72 hrs by MTT assay. The format is functional, cell-based. As to conditions: PC-3, 72 h. In a few lines: (§1)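 MTT viability assay. Cancer lines grown in RPMI 1640 and L929 fibroblasts in DMEM, each with 10% FBS, 2 mM glutamine, penicillin/streptomycin, 37 °C, 5% CO2. PBMC were taken from healthy donors by density-gradient centrifugation, kept in RPMI with 20% FBS and stimulated with 2% phytohemagglutinin. Cells were exposed 72 h (0.01–27.32 µM). MTT 0.5 mg/mL for 3 h, absorbance read at 550 nm. IC50 with 95% CI from nonlinear regression; triplicate, ≥3 independent experiments.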
A general note: Tetrazolium assays rely on reduction of a dye to a coloured formazan, in cell work by metabolically active cells.

The subject of another test is L929. The test is described as follows: Cytotoxicity against mouse L929 cells assessed as reduction in cell viability after 72 hrs by MTT assay. It counts as cell-based. As to conditions: L929, 72 h. In a few lines: as §1
A further test deals with HL-60. The test is described as follows: Cytotoxicity against human HL60 cells assessed as reduction in cell viability after 72 hrs by MTT assay. It counts as functional, cell-based. As to conditions: HL-60, 72 h. The method in brief: as §1
The next test relates to NCI-H460. The test is described as follows: Cytotoxicity against human NCI-H460 cells assessed as reduction in cell viability after 72 hrs by MTT assay. As to conditions: NCI-H460, 72 h.
For the next test, the system named is HCT-116. The experiment in a line: Cytotoxicity against human HCT116 cells assessed as reduction in cell viability after 72 hrs by MTT assay. The format is functional, cell-based. The note with it: HCT-116, 72 h. The method in brief: as §1
A further test concerns PBMC. The experiment in a line: Cytotoxicity against human PBMC cells assessed as reduction in cell viability after 72 hrs by MTT assay.
In another test the test system is SF-295. The experiment in a line: Cytotoxicity against human SF295 cells assessed as reduction in cell viability after 72 hrs by MTT assay. The note with it: SF-295, 72 h.

pIC50: −log10 of the molar value.

As for `CCOC(=O)Cc1oc2c(c1-c1cc(OC)c(OC)c(OC)c1)C(=O)c1ccccc1C2=O`, the pIC50 is 5.06 with PC-3; less than 4.95 with L929; 5.40 in the test on HL-60; less than 4.95 in the test on NCI-H460; less than 4.95 with HCT-116; less than 4.95 with PBMC. Moreover, the pIC50 with SF-295 is 4.99.

As to `COc1ccc(-c2cn(-c3ccc(F)cc3)c3c2C(=O)c2ccccc2C3=O)cc1`, the pIC50 in the test on PC-3, in the test on L929, with HL-60, with NCI-H460, in the test with HCT-116 and in the test on PBMC was less than 4.88 throughout. Further, the pIC50 in the test on SF-295 is less than 4.88.

`CCOC(=O)Cc1c(-c2ccc(OC)c(OC)c2)c2c(n1-c1cccc(Br)c1)C(=O)c1ccccc1C2=O`: the pIC50 in the test with PC-3, in the test with L929, in the test on HL-60, with NCI-H460, with HCT-116 and in the test on PBMC was less than 5.06 in each case. The pIC50 in the test with SF-295 is less than 5.06.

On to `CCOC(=O)Cc1oc2c(c1-c1cccs1)C(=O)c1ccccc1C2=O`, for which the pIC50 was less than 4.56 with PC-3; less than 4.56 with L929; 5.23 in the test on HL-60; 5.04 with NCI-H460; 4.86 in the test with HCT-116; less than 4.56 in the test with PBMC. Moreover, the negative-log IC50 (pIC50) with SF-295 is less than 4.56.

Take `Cc1ccc(-c2cn(-c3cccc(Br)c3)c3c2C(=O)c2ccccc2C3=O)cc1`: the pIC50 in the test with PC-3, in the test with L929, with HL-60, in the test on NCI-H460, in the test with HCT-116 and in the test on PBMC was less than 4.88 throughout. Also, the pIC50 in the test on SF-295 is less than 4.88.

For `COc1ccc(-c2cn(-c3ccc(Cl)cc3)c3c2C(=O)c2ccccc2C3=O)cc1`, the pIC50 in the test on PC-3, with L929, with HL-60, with NCI-H460, in the test on HCT-116 and in the test on PBMC was less than 4.90 in each case. Further, the pIC50 with SF-295 is less than 4.90.

Regarding `CCOC(=O)Cc1oc2c(c1-c1ccc(Cl)cc1)C(=O)c1ccccc1C2=O`, the pIC50 was less than 4.90 with PC-3; less than 4.90 with L929; 4.99 in the test with HL-60; less than 4.90 in the test on NCI-H460; less than 4.90 in the test with HCT-116; less than 4.90 in the test with PBMC. In addition, the pIC50 in the test on SF-295 is less than 4.90.

For the compound `COc1ccc(-n2cc(-c3ccc(C)cc3)c3c2C(=O)c2ccccc2C3=O)cc1`, the pIC50 in the test on PC-3, with L929, in the test with HL-60, in the test with NCI-H460, in the test on HCT-116 and in the test with PBMC was less than 4.90 in each case. The pIC50 in the test with SF-295 is less than 4.90.

Consider `CCOC(=O)Cc1c(-c2ccc(OC)c(OC)c2)c2c(n1-c1ccc(Cl)cc1)C(=O)c1ccccc1C2=O`, for which the pIC50 in the test on PC-3, in the test on L929, in the test with HL-60, in the test with NCI-H460, in the test on HCT-116 and in the test with PBMC was less than 5.02 throughout. Moreover, the pIC50 in the test on SF-295 was less than 5.02.

Turning to `CCOC(=O)Cc1c(-c2ccc(C)cc2)c2c(n1-c1ccc(C)cc1)C(=O)c1ccccc1C2=O`, the pIC50 in the test on PC-3, in the test with L929, in the test with HL-60, with NCI-H460, with HCT-116 and in the test on PBMC was less than 4.97 in each case. Besides, the pIC50 in the test on SF-295 is less than 4.97.

As to `COc1ccc(-n2cc(-c3ccco3)c3c2C(=O)c2ccccc2C3=O)cc1`, the negative-log IC50 (pIC50) with PC-3, in the test on L929, in the test with HL-60, in the test with NCI-H460, with HCT-116 and in the test with PBMC was less than 4.87 in each case. Also, the pIC50 in the test with SF-295 was less than 4.87.

In the case of `COc1ccc(-n2cc(-c3ccccc3)c3c2C(=O)c2ccccc2C3=O)cc1`, the negative logarithm of the IC50 (pIC50) with PC-3, in the test with L929, in the test on HL-60, in the test with NCI-H460, in the test on HCT-116 and in the test on PBMC was less than 4.88 each time. For the same compound, the pIC50 with SF-295 was less than 4.88.

On to `CCOC(=O)Cc1oc2c(c1-c1ccc(OC)c(OC)c1)C(=O)c1ccccc1C2=O`, for which the pIC50 is less than 4.92 with PC-3; 5.07 in the test with L929; 5.40 with HL-60; 5.12 in the test on NCI-H460; 5.21 in the test on HCT-116; less than 4.92 in the test with PBMC. Also, the pIC50 in the test with SF-295 is less than 4.92.

As to `CCOC(=O)Cc1oc2c(c1-c1ccco1)C(=O)c1ccccc1C2=O`, the pIC50 with PC-3, in the test with L929, with HL-60, in the test on NCI-H460, with HCT-116 and in the test with PBMC was less than 4.85 throughout. In addition, in the test with SF-295, the pIC50 was less than 4.85.

Turning to `COc1ccc(-n2cc(-c3ccc(F)cc3)c3c2C(=O)c2ccccc2C3=O)cc1`, the pIC50 with PC-3, in the test with L929, with HL-60, with NCI-H460, with HCT-116 and with PBMC was less than 4.90 throughout. In addition, the pIC50 in the test on SF-295 was less than 4.90.

For the compound `CCOC(=O)Cc1c(-c2ccccc2)c2c(n1-c1ccc(C)cc1)C(=O)c1ccccc1C2=O`, the pIC50 in the test on PC-3, with L929, in the test on HL-60, in the test on NCI-H460, in the test with HCT-116 and with PBMC was less than 4.95 each time. For the same compound, the pIC50 in the test on SF-295 was less than 4.95.

Turning to `CCOC(=O)Cc1c(-c2ccc(OC)c(OC)c2)c2c(n1-c1ccc(Br)cc1)C(=O)c1ccccc1C2=O`, the pIC50 in the test on PC-3, with L929, in the test on HL-60, in the test on NCI-H460, with HCT-116 and in the test with PBMC was less than 4.76 in each case. Besides, in the test with SF-295, the pIC50 was 5.19.

Regarding `Cc1ccc(-c2cn(-c3ccc(Br)cc3)c3c2C(=O)c2ccccc2C3=O)cc1`, the pIC50 in the test on PC-3, in the test with L929, in the test with HL-60, in the test with NCI-H460, in the test on HCT-116 and with PBMC was less than 4.92 throughout. The pIC50 in the test on SF-295 is less than 4.92.

In the case of `Cc1ccc(-c2cn(-c3ccc(C)cc3)c3c2C(=O)c2ccccc2C3=O)cc1`, the pIC50 in the test on PC-3, in the test on L929, with HL-60, in the test on NCI-H460, in the test with HCT-116 and in the test on PBMC was less than 4.95 each time. Moreover, in the test with SF-295, the pIC50 was less than 4.95.

On to `CCOC(=O)Cc1oc2c(c1-c1ccc(OC)cc1)C(=O)c1ccccc1C2=O`, for which the pIC50 in the test with PC-3, in the test with L929, in the test with HL-60, in the test on NCI-H460, in the test on HCT-116 and with PBMC was less than 4.89 each time. Besides, the negative logarithm of the IC50 (pIC50) in the test with SF-295 was less than 4.89.

Turning to `CCCCn1cc(-c2ccc(Cl)cc2)c2c1C(=O)c1ccccc1C2=O`, the pIC50 with PC-3, with L929, with HL-60 and in the test on HCT-116 was less than 4.86 in each case.
